The values below come from ChEMBL document CHEMBL1135512 (J Med Chem, 2002).

Series [1] relates to Plasmodium falciparum. The experiment in a line: Percent reversal against Plasmodium falciparum W2 at 1 uM DEEA. The series is classed as functional.
A short description of series [2]: Partition coefficient (logP). The series is classed as physicochemical. The conditions noted are these: octanol/water.
Series [3] deals with Plasmodium falciparum. The experiment in a line: Concentration required to reduce chloroquine IC50 by 50%. The series is classed as functional, organism-based. The conditions noted are these: Plasmodium falciparum. Summed up:
(§1)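 Synergy isotopic microtest on sorbitol-synchronized W2 (Indochina) and 3D7 in RPMI 1640 with 10% human serum, HEPES/NaHCO3, parasitemia 0.5%, hematocrit 1.5%. CQ was combined with subinhibitory fixed DEEA concentrations, and 3H-hypoxanthine was added for 48 h at 37 °C under 10% O2/6% CO2/84% N2. Reversal IC50 is the DEEA concentration halving CQ IC50, found by nonlinear regression of log-dose/IC50.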

The nature of series [4]: In vitro hemolytic concentration on uninfected erythrocytes. Format: functional, Homo sapiens. A digest of the protocol:
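Washed A+ human erythrocytes were held at 1.5% hematocrit in RPMI 1640 with 10% human serum, 25 mM HEPES and 25 mM NaHCO3. Drug (2 mM to 1 μM final, triplicate) was added for 42 h at 37 °C under 10% O2/6% CO2. Released hemoglobin in supernatant was measured with TMB/H2O2 at 455 nm. HC50 is relative to 5% saponin lysis, by nonlinear regression.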

In series [5] the test system is Plasmodium falciparum. The series is described as follows: In vitro inhibitory activity against multidrug-resistant Plasmodium falciparum W2 Indochina. The series is classed as functional, organism-based. A digest of the protocol: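 Clone W2 (Indochina), sorbitol-synchronized, was grown in RPMI 1640 with 10% human serum, 25 mM HEPES and 25 mM NaHCO3, at final parasitemia 0.5% and hematocrit 1.5%. The drug was present for 48 h at 37 °C under 10% O2/6% CO2/84% N2. Growth was read as 3H-hypoxanthine uptake (1 μCi/well). IC50 came from nonlinear regression of log-dose/response as the geometric mean with 95% CI.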

Series [6] can be described thus: Cytotoxicity against Chinese hamster ovary cells. Format: cell-based, Cricetulus griseus. Summed up: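 Cells were then exposed to graded drug concentrations for 48 h at 37 °C, 5% CO2. MTT (1 mg/mL in PBS) was added for 3 h, and formazan was dissolved in DMSO and read at 570/630 nm. IC50 came from nonlinear regression versus drug-free wells.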
Series [7] in a line: Partition coefficient (logD7.0). The series is classed as physicochemical. The conditions noted are these: octanol/water, pH 7; read-out: logD.
The subject of series [8] is Plasmodium falciparum. The series is described as follows: Accumulation coefficient of chloroquine at 1 uM-10 uM of DEEA against Plasmodium falciparum W2. The series is classed as functional. Summed up:
(§2)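 W2 infected erythrocytes were suspended in RPMI 1640 with 25 mM HEPES and 25 mM NaHCO3 (2% parasitemia, 2% hematocrit). They were mixed over silicone oil with buffer holding [3H]CQ (26 Ci/mmol) plus DEEA at 1 or 10 μM. Incubation was 1 h at 37 °C under 10% O2/6% CO2/84% N2, followed by 1 min centrifugation. Ratio = parasite [3H]CQ (infected minus uninfected cells) / same-volume buffer.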

A short description of series [9]: Dissociation constant (pKa). Format: physicochemical.
Series [10] has as its system Plasmodium falciparum. The series is described as follows: Accumulation coefficient of chloroquine at 1 uM-10 uM of DEEA against Plasmodium falciparum W2;Range is from 16-25. The series is classed as functional. A digest of the protocol: as §2
Series [11] relates to Plasmodium falciparum. The series is described as follows: Accumulation coefficient of chloroquine at 1 uM-10 uMof DEEA against Plasmodium falciparum W2. Format: functional. Summed up:
as §2

Series [12] has as its system Plasmodium falciparum. The experiment in a line: Accumulation coefficient of chloroquine at 1 uM-10 uM of DEEA against Plasmodium falciparum 3D7. Format: functional.
The test system of series [13] is Plasmodium falciparum. The experiment in a line: Accumulation coefficient of chloroquine at 1 uM-10 uM of DEEA against Plasmodium falciparum W2; Range is from 23-30. Format: functional.
For series [14], the system named is Plasmodium falciparum. The series is described as follows: Concentration required to reduce chloroquine IC50 by 50%; Antagonist. Format: functional, organism-based. Summed up: as §1

Bounds are passed on as bounds.

`CNCC1CC2c3ccccc3C1c1ccccc12` (configuration not stated): the Reversal in the series on Plasmodium falciparum [1] is listed as 80%. The logP in series [2] (read-out: logP) was 3.66. Besides, the concentration for half-maximal inhibition (IC50) in the series with Plasmodium falciparum [3] worked out at 0.3 µM; with Plasmodium falciparum [5] (Plasmodium falciparum) it was 8 µM. In addition, in series [4], the HC50 is 1090 µM. In series [6], this compound had a Cytotoxicity of 515 µM. Besides, the pH-dependent lipophilicity (logD) in [7] was 0.63. The same compound had an Accumulation coefficient with Plasmodium falciparum [8] of 210. Besides, the pKa in series [9] was 10.2.

Take `CN(C)C=NC(=O)C1C2c3ccccc3C(c3ccccc32)C1C(=O)N=CN(C)C` (configuration not stated): the Reversal in the series with Plasmodium falciparum [1] turned out to be 0%. In addition, in the series on Plasmodium falciparum [10], the Accumulation coefficient stood at 25. Moreover, the log partition coefficient (logP) in series [2] (read-out: logP) came out at 1.6. For the same compound, the IC50 with Plasmodium falciparum [3] was determined as 30 µM; with Plasmodium falciparum [5] (Plasmodium falciparum) it was 33 µM. The 50% haemolytic concentration (HC50) in [4] is >2000 µM. The compound also had a Cytotoxicity in [6] of 820 µM. Further, the pH-dependent lipophilicity (logD) in series [7] came out at 1.6.

On to `CNC1(C)C2CCC(C2)C1(C)C` (configuration not stated) [MECAMYLAMINE], for which, in the series on Plasmodium falciparum [1], the Reversal came to 15%. This compound displayed a logP in [2] of 2.13. Further, the half-inhibitory concentration (IC50) was 6 µM with Plasmodium falciparum [3] and 91.4 µM with Plasmodium falciparum [5] (Plasmodium falciparum). The logD in series [7] is -0.4. In addition, the Accumulation coefficient in the series with Plasmodium falciparum [8] is listed as 45. Also, the pKa in series [9] worked out at 11.

With `CN(C)C(=O)C1C2c3ccccc3C(c3ccccc32)C1C(=O)N(C)C` (stereo in doubt; 4), the Reversal in the series with Plasmodium falciparum [1] is listed as 0%. The concentration for half-maximal inhibition (IC50) with Plasmodium falciparum [5] was found to be 35.5 µM. The Cytotoxicity in series [6] is > 2000 µM.

For `c1ccc2c(c1)C1c3ccccc3C2C2CNCC12` (configuration not stated), in the series on Plasmodium falciparum [1], the Reversal was found to be 80%. Further, the lipophilicity (logP) in series [2] (read-out: logP) amounted to 2.98. The IC50 in the series on Plasmodium falciparum [3] was 0.2 µM; in the series on Plasmodium falciparum [5] (Plasmodium falciparum), 10 µM. Moreover, in [4], the HC50 was >2000 µM. Further, the Cytotoxicity in series [6] was determined as 1110 µM. Moreover, the logD in series [7] stood at 0. In addition, the Accumulation coefficient with Plasmodium falciparum [8] came to 322. The compound further came in with a pKa in series [9] of 10.2.

`CCN(CC)CCCC(C)Nc1ccnc2cc(Cl)ccc12` (configuration not stated) [CHLOROQUINE]: in the series with Plasmodium falciparum [1], the Reversal is on record as 0%. Also, the Accumulation coefficient came to 18 with Plasmodium falciparum [11] and 191 in the series with Plasmodium falciparum [12]. The compound also displayed a 50% inhibitory concentration (IC50) in the series with Plasmodium falciparum [5] (Plasmodium falciparum) of 0.9 µM.

As to `O=C(NCc1ccccc1)C1=CC2c3ccccc3C1c1ccccc12`, the Reversal with Plasmodium falciparum [1] turned out to be 0%. Also, the logP in series [2] (read-out: logP) was found to be 4.41. Further, the concentration for half-maximal inhibition (IC50) in the series with Plasmodium falciparum [3] was 23 µM; in the series with Plasmodium falciparum [5] (Plasmodium falciparum), 50 µM. Besides, in series [4], the 50% haemolytic concentration (HC50) was >2000 µM. The Cytotoxicity in [6] is > 2000 µM. In addition, the log distribution coefficient (logD) in series [7] was 4.41. Moreover, the Accumulation coefficient with Plasmodium falciparum [8] worked out at 46.

On to `CN(C)CC1=CC2c3ccccc3C1c1ccccc12`, for which the Reversal in the series with Plasmodium falciparum [1] was determined as 65%. Also, the logP in series [2] (read-out: logP) is 3.68. The results for the half-inhibitory concentration (IC50) in the series with Plasmodium falciparum [3] and with Plasmodium falciparum [5] (Plasmodium falciparum) were 0.5 µM and 4 µM, respectively. In [4], the HC50 was determined as 1630 µM. In addition, in series [6], the Cytotoxicity is 1427 µM. Besides, the logD in series [7] was determined as 2.61. Also, the Accumulation coefficient with Plasmodium falciparum [8] is reported as 53. The same compound gave a pKa in [9] of 8.04.

Regarding `COc1ccc(CCN(C)CCCC(C#N)(c2ccc(OC)c(OC)c2)C(C)C)cc1OC` (configuration not stated), the Reversal in the series with Plasmodium falciparum [1] came out at 57%. The IC50 is 0.8 µM with Plasmodium falciparum [3] and 13.4 µM in the series on Plasmodium falciparum [5] (Plasmodium falciparum). Besides, the HC50 in series [4] was 861 µM. The compound also registered an Accumulation coefficient in the series on Plasmodium falciparum [8] of 97. The same compound yielded a pKa in [9] of 8.29.

Turning to `COC(=O)C1C2c3ccccc3C(c3ccccc32)C1C(=O)N(C)C` (configuration not stated), the Reversal in the series on Plasmodium falciparum [1] amounted to 0%. In addition, the logP in series [2] (read-out: logP) was found to be 2.47. For the same compound, the HC50 in series [4] is >2000 µM. Besides, the 50% inhibitory concentration (IC50) was 32 µM in the series with Plasmodium falciparum [5] (Plasmodium falciparum) and “Antagonist” in the series with Plasmodium falciparum [14]. Further, the Cytotoxicity in series [6] is > 2000 µM. Moreover, the Accumulation coefficient in the series on Plasmodium falciparum [13] is listed as 30. For the same compound, the logD in series [7] was 2.47. The pKa in [9] was -1.65.

One may read the logP as a log measure of how a compound divides between an organic and an aqueous phase. The term IC50 denotes the concentration that gives 50% inhibition. Read a high IC50 as weaker potency in that assay. By HC50 is commonly meant the concentration that lyses half of the red blood cells. A high value points to less damage to red cells. In general, logD refers to the decadic logarithm of the distribution of all forms, ionised or not, between an organic phase and buffer at a given pH. The pKa is the negative logarithm of the acid dissociation constant. Higher therefore signals a weaker acid or stronger base.
